PP5 inh = blocks human protein phosphatase 5 activity; P53041; 320,000 tested, 0.18% active; inhibition, % at 6.7 µM; purified PP5c, OMFP substrate fluorescence;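 active = inhibition above the campaign's mean inhibition across all tested compounds plus 3 SD, cut at about 9.5% in these data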;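 also: 0% = DMSO only and 100% = 100 µM cantharidin control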
Apaf1 inhib = inhibitors of human Apaf-1 apoptosome. 330,000 tested, 0.71% active. inhibition, % at 20 µM. reconstituted apoptosome caspase-3 activity, DEVD-Rh110 fluorescence. O14727; active = inhibition of at least 40% at 20 µM;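 also: plate controls were DMSO wells for no effect and DEVD-CHO caspase inhibitor wells for full effect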
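System: Apoptosome proteins | Medium: Hepes pH 7.5 with detergent and BSA | Also added: Cytochrome c trigger plus (Z-DEVD)2-Rh110 caspase-3 substrate | Incubation: 30 min compound preincubation, 50 min activation, room temperature | Detection: Rhodamine 110 fluorescence at Ex 480/Em 540 nm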
TDP2 inh = TDP2 (human) inhibition, absorbance primary screen; O95551; recombinant TDP2, T5PNP hydrolysis, p-nitrophenol absorbance 415 nm; inhibition, % at 12.8 µM; 370,000 tested, 0.34% active; AID 720702;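 active = inhibition above the mean of all tested compounds plus 3 SD, set per campaign, cut at about 25% in these data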;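 also: 0% = DMSO with enzyme and 100% = buffer with substrate but no TDP2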
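Test system: Human TDP2 enzyme | Reagent: 5 mM T5PNP | Compound dosing: 12.8 µM single point, 1% DMSO | Incubation: Enzyme reaction with compound for 2 h at 37 °C | Technique: p-Nitrophenol epi absorbance | Read-out: % inhibition relative to enzyme-containing and enzyme-free wells | Benchmarks: High control without enzyme, low control DMSO plus TDP2 | Replicates: Singlicate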
PP1 counter = counter-screen for PP5 inhibitors: inhibitors of human PP1-alpha; P62136; AID 2235; purified PP1alpha, OMFP fluorescence; 320,000 tested, 0.9% active; inhibition, % at 6.7 µM;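 active = inhibition above the mean inhibition of all tested compounds plus 3 SD, computed separately for each screening campaign, cut at about 15% in these data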
Target sequence (P62136 whole entry, looked up): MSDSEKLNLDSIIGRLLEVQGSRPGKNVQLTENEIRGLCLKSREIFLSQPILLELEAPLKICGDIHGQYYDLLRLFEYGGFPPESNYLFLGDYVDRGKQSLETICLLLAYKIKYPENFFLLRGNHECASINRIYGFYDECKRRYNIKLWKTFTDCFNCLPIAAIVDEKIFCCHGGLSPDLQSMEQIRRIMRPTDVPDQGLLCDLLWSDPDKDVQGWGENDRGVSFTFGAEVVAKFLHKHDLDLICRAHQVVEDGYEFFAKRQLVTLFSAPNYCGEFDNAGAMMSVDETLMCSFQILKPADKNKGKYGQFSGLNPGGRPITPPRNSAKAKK
GSTO1 inh = counter-screen for RBBP9 inhibitors: inhibitors of human GSTO1; 300,000 tested, 1.1% active; P78417; inhibition, % at 5.96 µM; recombinant GSTO1, activity-based probe fluorescence polarization;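 active = inhibition above the campaign mean inhibition plus 3 SD, cut at about 35% in these data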;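 also: 0% = GSTO1-1 with DMSO and 100% = wells lacking GSTO1-1 enzyme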
Target sequence (P78417 whole entry, looked up): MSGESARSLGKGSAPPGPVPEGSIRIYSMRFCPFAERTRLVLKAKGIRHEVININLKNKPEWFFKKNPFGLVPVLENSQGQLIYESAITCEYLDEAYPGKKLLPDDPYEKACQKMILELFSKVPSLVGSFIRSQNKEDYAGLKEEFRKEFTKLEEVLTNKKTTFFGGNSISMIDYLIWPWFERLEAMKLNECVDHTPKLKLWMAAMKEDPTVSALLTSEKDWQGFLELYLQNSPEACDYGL
GSTO1 inh conf = GSTO1 (human) inhibition, confirmation; 2,400 tested, 54% active; recombinant GSTO1, probe fluorescence polarization; shares compounds with GSTO1 inh; inhibition, % at 5.96 µM; AID 2176;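 active = inhibition above the primary screen's cutoff, its mean inhibition plus 3 SD, cut at about 35% in these data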;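 also: loss of polarization as inhibitors block binding of rhodamine sulfonate ester activity probe; 0% = GSTO1 with DMSO and 100% = wells lacking GSTO1 enzyme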
GSTO1 recomb ABPP = GSTO1 (human) inhibition by gel ABPP | shares compounds with GSTO1 inh | recombinant GSTO1, gel ABPP SE-Rh probe fluorescence | inhibition, % at 1 µM | 130 tested, 30% active | AID 463110;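 active = inhibition of the enzyme GSTO1 above about 75%, limit read from the data; inactive = inhibition below that limit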
Active calls of the source: *; . = no result shown. This is a sample that favours compounds with a hit; in the whole collection about 2.1% have one here.

SMILES | PP5 inh | Apaf1 inhib | TDP2 inh | PP1 counter | GSTO1 inh | GSTO1 inh conf | others
Cc1cc(C)c(S(=O)(=O)NCc2cn3ccccc3n2)c(C)c1 | 2 | -6 | -17 | 5 | 39* | 8
COc1cc(/C=C/c2ccc3cccc(O)c3n2)cc(OC)c1OC | 2 | 13 | 3 | 8 | 12 | .
O=C(O)c1cc(N/N=C/c2ccc(N3CCOCC3)s2)ccc1Cl | 1 | 10 | 15 | 7 | 39* | 18
COc1cc2c(ccc3cc(OC)c(OC)c(O)c32)cc1O | 6 | -21 | 8 | -1 | 55* | 45*
Cc1cccc(/N=C/c2c(C)[nH]n(-c3ccccc3)c2=O)n1 | 2 | 4 | 18 | -7 | -3 | .
C[N+](C)(CCOc1ccccc1)Cc1ccccc1 | . | . | -1 | . | . | .
COCCNC(=O)[C@]1(C#N)CC(=O)N(C)[C@@H]1c1ccccc1 | . | . | 0 | . | . | .
N#CC(C#SN)=C1CCCCC1 | -1 | 0 | 5 | -1 | 52* | 34
O=C(O)c1ccc(CSc2nc(-c3ccccc3)cc(C(F)(F)F)n2)cc1 | 1 | -23 | -8 | 5 | -5 | .
Cc1cc(Cl)ccc1NC(=S)Nc1cccnc1 | -2 | -4 | -12 | -7 | 0 | .
C/C(C=Nn1c(-c2ccc(F)cc2)n[nH]c1=S)=C/c1ccco1 | . | . | -5 | . | . | .
CC(C)NC(=O)C1(C)CN(S(C)(=O)=O)CC(=O)N1CCc1ccccc1 (centres undefined) | . | . | 5 | . | . | .
O=C(OCn1ncc(Cl)c(Cl)c1=O)c1ccccc1Cl | 2 | . | 18 | 3 | 48* | 33
Cn1c(SCC2CCCCC2)nnc1-c1ccco1 | . | . | 5 | . | . | .
CCOC(=O)C1CCCN(c2c(NCCN3CCCCC3CC)c(=O)c2=O)C1 (centres undefined) | 0 | 15 | 5 | -3 | 58* | 8
CCCCCCCN(C(=O)CCl)c1ccccc1C | -2 | 12 | -8 | -4 | 101* | 96* | GSTO1 recomb ABPP=68
COc1ccccc1Nc1nc(Cl)c(C=O)s1 | 0 | -8 | 11 | -4 | 47* | .
Cc1ccccc1CC(=O)N1CCN(C(=O)c2ccco2)CC1 | 4 | -12 | 4 | -4 | -1 | .
COc1cccc(C(=O)NNC(=O)c2ccc3ccccc3c2O)c1 | -2 | 7 | -18 | -3 | 45* | 4
N#Cc1c(N)[nH]c(C(=O)c2ccccc2)c1-c1ccc(Br)cc1 | . | . | 0 | . | . | .
Cc1ccccc1-n1c(SCC(=O)N/N=C/C=C/c2ccccc2[N+](=O)[O-])nc2ccccc2c1=O | -2 | 12 | 10 | 17* | -17 | .
CN=c1scc(C)n1/N=C/c1ccc(O)c(O)c1O | 3 | 19 | 6 | 2 | 74* | 10
CCN(CC)S(=O)(=O)c1cccc(NC(=O)COC(=O)/C=C/c2ccco2)c1 | 2 | 2 | 5 | 0 | 3 | .
Cn1nc(-c2ccc(Cl)cc2)nc2c(=O)n(C)c(=O)nc1-2 | 12* | 99* | . | 37* | 91* | 92*
O=C1CCN(Cc2ccccc2)CCN1[C@H](COc1ccccc1)c1ccccc1 | -2 | 22 | 6 | 5 | 83* | 4
SMILES | PP5 inh | Apaf1 inhib | TDP2 inh | PP1 counter | GSTO1 inh | GSTO1 inh conf | others
O=C(NNC(=O)c1cccnc1)NC1CCCCC1 | -2 | -12 | 5 | -6 | 3 | .
NC(=NCCc1c[nH]c2ccccc12)NC(=O)OCc1ccccc1 | . | . | 6 | . | . | .
CCCCCCCCN1C(=O)[C@@H](CC(=O)NCC23CC4CC(CC(C4)C2)C3)C[C@@]2(C(=O)OC)C1=C[C@H](C(C)C)O[C@@H]2C1CC1 | . | . | 5 | . | . | .
COC(=O)c1ccccc1NC(=O)COC(=O)CSc1nnc(N)s1 | -2 | -9 | 0 | -4 | 45* | 32
COc1ccc(C(=S)N2CCN(c3ccccc3Cl)CC2)cc1OC | 3 | 17 | 12 | 3 | 0 | .
CN(C)c1cccc2c(S(=O)(=O)NCC3CCN(C(=O)C(=O)c4cc5ccccc5o4)CC3)cccc12 | . | . | 8 | . | . | .
Cc1ccc(S(=O)(=O)c2nc(S(C)(=O)=O)sc2N2CCC3(CC2)OCCO3)cc1 | 0 | -5 | -1 | -1 | 63* | 5
O=C(O)C1C2C=CC(C2)C1C(=O)NCc1ccccc1F (centres undefined) | 2 | -7 | -10 | 1 | 0 | .
CCOc1ccc2c(c1)C(C)=CC(C)(C)N2C(=O)Nc1ccccc1F | -1 | 31 | 34* | 2 | 42* | 3
COC(=O)[C@]12C[C@H](CC(=O)N3CCC(c4ccccc4)CC3)C(=O)N(CCc3ccc(OC)c(OC)c3)C1=C[C@H](C1CCCC1)O[C@@H]2C | . | . | 1 | . | . | .
COc1ccc(Sc2ccc(/C=C3\C(=O)NN(c4ccccc4)C3=O)o2)cc1 | 1 | 6 | 2 | 8 | 42* | 58*
CC(=O)Nc1ccc(NC2=CC(=O)c3ccccc3C2=O)cc1 | 3 | 32 | -12 | 2 | 39* | 8
O=C(CCl)NC1(C(F)(F)F)C(=O)Nc2c1c(=O)[nH]c(=O)n2-c1ccccc1 (centres undefined) | 2 | -6 | -12 | -5 | 67* | 71*
Brc1cccc(C2Nc3cccc4cccc(c34)N2)c1 | 2 | 12 | -1 | 3 | 40* | 8
CC(=O)N1CCN(c2ccc(N3CCN(Cc4ccccc4)[C@@H](C)C3)c(C)c2)[C@@H](C)C1 | . | . | 9 | . | . | .
O=C(CSc1nc2ccccc2c(=O)n1-c1ccccc1)N/N=C/C=C/c1ccccc1[N+](=O)[O-] | 2 | 13 | -1 | 10 | -6 | .
O=C(CCl)N(Cc1ccccc1)c1ccccc1 | 4 | -3 | 1 | -2 | 93* | 96* | GSTO1 recomb ABPP=36
COC(=O)C(N)Cc1ccc(O)c(O)c1 (centres undefined) | 1 | -4 | 3 | -3 | 90* | 3
COC(=O)[C@@]12CCCCC=C1N(CCc1ccc(Cl)cc1)C(=O)[C@H]2CC(=O)NCCC(C)C | . | . | 2 | . | . | .
N#C/C(=C\c1c[nH]c2ccccc12)C(N)=O | 0 | 4 | -2 | 0 | -1 | .
CCNc1nc(NCC)n2c(SCC(=O)c3ccc(C(C)C)cc3)nnc2n1 | 2 | 1 | -8 | 4 | 95* | 87*
O=C(N/N=C/c1cccnc1)c1cc(O)c(O)c(O)c1 | 1 | 2 | 15 | -3 | 50* | 11
CC(C)(C)c1ccc(C#C[C@@H]2C=C[C@@H](O)[C@@H](CO)O2)cc1 | . | . | 0 | . | . | .
O=S1(=O)CC(N2CCC(c3ccccc3)CC2)CN1Cc1cn(Cc2ccc(C(F)(F)F)cc2)nn1 (centres undefined) | . | . | 1 | . | . | .
